In ChEMBL document CHEMBL1649165, “Activity profile in vitro of micafungin against Spanish clinical isolates of common and emerging species of yeasts and molds” (2009):
Converted amounts (≈) assume the structure as drawn. *1 amine or outer side, *2 acyl side, *3 side chain or, on linkers, in order; H or OH if unused. Where a SMILES comes first, the peptide text is derived from it. Bridges are numbered along the chain shown (N, C = ends). [ ]: non-standard residue; d: D form. The star is where a group is joined. hTyr(3S-OH,4S-OH,3'-OSO3H) = N[C@H](C(=O)O)[C@H](O)[C@@H](O)c1ccc(O)c(OS(=O)(=O)O)c1; Orn(4R-OH,5R-OH) = O=C([C@H](C[C@@H](O)[C@@H](O)N[*:3])N[*:1])[*:2]; Pro(3S-OH,4S-Me) = C[C@H]1CN[C@H](C(=O)O)[C@H]1O; X1 = CCCCCOc1ccc(-c2cc(-c3ccc(C(=O)*)cc3)no2)cc1; Gln(3R-OH) = NC(=O)C[C@@H](O)[C@H](N)C(=O)O; Hyp = O=C(O)[C@@H]1C[C@@H](O)CN1

Tests used:
Type in all cases: functional
[1] = test system: Trichosporon dermatis; assay: Antimicrobial activity against Trichosporon dermatis by broth microdilution method; settings: Cutaneotrichosporon dermatis
In short: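 Nonfermentative yeast clinical isolates (Rhodotorula, Trichosporon) tested by broth microdilution. The EUCAST yeast recommendations were followed strictly, with one minor modification to improve growth. MIC was read as the endpoint.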

[2] = test system: Aspergillus ustus; assay: Antimicrobial activity against Aspergillus ustus by broth microdilution method
In short: (§1)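 Clinical mould isolates, tested by broth microdilution using the AFST-EUCAST reference method for filamentous fungi. For echinocandins, the endpoint was the minimum effective concentration: the lowest drug concentration giving aberrant hyphal growth, read with an inverted microscope.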

[3] = test system: Exophiala jeanselmei; assay: Antimicrobial activity against Exophiala jeanselmei by broth microdilution method
[4] = test system: Cryptococcus deneoformans; assay: Antimicrobial activity against Cryptococcus neoformans var. neoformans by broth microdilution method
In short: (§2)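 Clinical isolates of nonfermentative yeasts, tested by broth microdilution following EUCAST recommendations. The only change from that method was a minor modification to improve growth.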

[5] = test system: Aspergillus sydowii; assay: Antimicrobial activity against Aspergillus sydowii by broth microdilution method; in short: as §1
[6] = test system: Kazachstania pintolopesii; assay: Antimicrobial activity against Candida pintolopesii by broth microdilution method; settings: Arxiozyma pintolopesii
In short: (§3)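 Clinical isolates from human patients, tested by broth microdilution using the AFST-EUCAST reference procedure for fermentative yeasts. The MIC was read per that reference method.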

[7] = test system: Fusarium verticillioides; assay: Antimicrobial activity against Fusarium verticillioides by broth microdilution method
In short: (§4)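 Filamentous fungus clinical isolates tested by the AFST-EUCAST reference broth microdilution method for moulds. For echinocandins, the endpoint was the minimum effective concentration: the lowest drug concentration giving aberrant hyphal growth, read with an inverted microscope.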

[8] = test system: Naganishia albida; assay: Antimicrobial activity against Cryptococcus albidus by broth microdilution method; in short: as §2
[9] = Antimicrobial activity against Rhizopus microsporus by broth microdilution method; in short: as §4
[10] = test system: Aspergillus; assay: Antimicrobial activity against Aspergillus spp. by broth microdilution method; in short: as §1
[11] = test system: Aureobasidium pullulans; assay: Antimicrobial activity against Aureobasidium pullulans by broth microdilution method
[12] = test system: Acremonium sp.; assay: Antimicrobial activity against Acremonium sp.by broth microdilution method; in short: as §1
[13] = test system: Fusarium oxysporum; assay: Antimicrobial activity against Fusarium oxysporum by broth microdilution method; in short: as §1
[14] = test system: Torulaspora delbrueckii; assay: Antimicrobial activity against Candida coliculosa by broth microdilution method; in short: as §3
[15] = test system: Penicillium; assay: Antimicrobial activity against Penicillium spp. by broth microdilution method; in short: as §4
[16] = test system: Saksenaea vasiformis; assay: Antimicrobial activity against Saksenaea vasiformis by broth microdilution method; in short: as §4
[17] = test system: Candida parapsilosis; assay: Antimicrobial activity against Candida parapsilosis by broth microdilution method; settings: Lodderomyces parapsilosis; in short: as §3
[18] = test system: Rhizomucor; assay: Antimicrobial activity against Rhizomucor spp.by broth microdilution method; in short: as §4
[19] = test system: Lewia infectoria; assay: Antimicrobial activity against Alternaria infectoria by broth microdilution method; in short: as §1
[20] = test system: Meyerozyma guilliermondii; assay: Antimicrobial activity against Candida guilliermondii by broth microdilution method; in short: as §3
[21] = test system: Fusarium proliferatum; assay: Antimicrobial activity against Fusarium proliferatum by broth microdilution method; in short: as §1
[22] = test system: Aspergillus niger; assay: Antimicrobial activity against Aspergillus niger by broth microdilution method; in short: as §1
[23] = test system: Cladosporium; assay: Antimicrobial activity against Cladosporium spp. by broth microdilution method; in short: as §1
[24] = test system: Candida tropicalis; assay: Antimicrobial activity against Candida tropicalis by broth microdilution method; in short: as §3
[25] = test system: Beauveria bassiana; assay: Antimicrobial activity against Beauveria bassiana by broth microdilution method; in short: as §1
[26] = test system: Neurospora sitophila; assay: Antimicrobial activity against Chrysonilia sitophila by broth microdilution method; in short: as §1
[27] = test system: Exophiala dermatitidis; assay: Antimicrobial activity against Exophiala dermatitidis by broth microdilution method
[28] = test system: Trichoderma; assay: Antimicrobial activity against Trichoderma spp. by broth microdilution method; in short: as §4
[29] = test system: Debaryomyces hansenii; assay: Antimicrobial activity against Candida famata by broth microdilution method; in short: as §3
[30] = test system: Papiliotrema laurentii; assay: Antimicrobial activity against Cryptococcus laurentii by broth microdilution method; in short: as §2
[31] = test system: Fusarium reticulatum; assay: Antimicrobial activity against Fusarium reticulatum by broth microdilution method; in short: as §4
[32] = test system: Aspergillus sclerotiorum; assay: Antimicrobial activity against Aspergillus sclerotiorum by broth microdilution method; in short: as §1
[33] = test system: Fennellia nivea; assay: Antimicrobial activity against Aspergillus niveus by broth microdilution method; in short: as §1
[34] = test system: Scytalidium hyalinum; assay: Antimicrobial activity against Scytalidium hyalinum by broth microdilution method; settings: Neoscytalidium hyalinum; in short: as §4
[35] = test system: Kluyveromyces marxianus; assay: Antimicrobial activity against Candida kefyr by broth microdilution method; in short: as §3
[36] = test system: Hortaea werneckii; assay: Antimicrobial activity against Hortaea werneckii by broth microdilution method
[37] = test system: Saccharomyces cerevisiae; assay: Antimicrobial activity against Saccharomyces cerevisiae by broth microdilution method
[38] = Antimicrobial activity against Hormographiella aspergillata by broth microdilution method; settings: Coprinopsis cinerea; in short: as §4
[39] = test system: Yarrowia lipolytica; assay: Antimicrobial activity against Yarrowia lipolytica by broth microdilution method
[40] = test system: Lichtheimia corymbifera; assay: Antimicrobial activity against Mycocladus corymbiferus by broth microdilution method; in short: as §4
[41] = test system: Paecilomyces lilacinus; assay: Antimicrobial activity against Paecilomyces lilacinus by broth microdilution method; settings: Purpureocillium lilacinum; in short: as §4
[42] = test system: Trichosporon domesticum; assay: Antimicrobial activity against Trichosporon mycotoxinivorans by broth microdilution method; settings: Apiotrichum domesticum
In short: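 Spanish human clinical isolates were tested as nonfermentative yeasts by broth microdilution. The method strictly followed the EUCAST recommendations, with a minor modification to improve growth, and the read-out was the MIC.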

[43] = test system: [Candida] intermedia; assay: Antimicrobial activity against Candida intermedia by broth microdilution method; settings: Sungouiella intermedia; in short: as §3
[44] = test system: [Candida] zeylanoides; assay: Antimicrobial activity against Candida zeylanoides by broth microdilution method; settings: Dujonia zeylanoides; in short: as §3

In the case of `CCCCCOc1ccc(-c2cc(-c3ccc(C(=O)N[C@H]4C[C@@H](O)[C@@H](O)NC(=O)[C@@H]5[C@@H](O)[C@@H](C)CN5C(=O)[C@H]([C@H](O)CC(N)=O)NC(=O)[C@H]([C@H](O)[C@@H](O)c5ccc(O)c(OS(=O)(=O)O)c5)NC(=O)[C@@H]5C[C@@H](O)CN5C(=O)[C@H]([C@@H](C)O)NC4=O)cc3)no2)cc1` [MICAFUNGIN] (X1-[Orn(4R-OH,5R-OH)]T[Hyp][hTyr(3S-OH,4S-OH,3'-OSO3H)][Gln(3R-OH)][Pro(3S-OH,4S-Me)]; lactam 1-C), the MIC50 [1] was greater than 16 mg/L, the MIC90 [1] was greater than 16 mg/L and the MIC50 [2] was 0.06 mg/L (≈ 0.0472 µM). For the same molecule, the MIC90 [2] was 0.25 mg/L (≈ 0.197 µM), the MIC50 [3] was 0.03 mg/L (≈ 0.0236 µM) and the MIC90 [3] was 0.06 mg/L (≈ 0.0472 µM). The MIC50 [4] was greater than 16 mg/L, the MIC90 [4] was greater than 16 mg/L and the MIC50 [5] was 0.03 mg/L (≈ 0.0236 µM). For the same molecule, the MIC90 [5] was 0.03 mg/L (≈ 0.0236 µM), the MIC50 [6] was 0.03 mg/L (≈ 0.0236 µM) and the MIC90 [6] was 0.12 mg/L (≈ 0.0945 µM). The MIC50 [7] was greater than 16 mg/L, the MIC90 [7] was greater than 16 mg/L and the MIC50 [8] was greater than 16 mg/L. It also gave an MIC90 [8] greater than 16 mg/L, an MIC50 [9] greater than 16 mg/L and an MIC90 [9] greater than 16 mg/L. The MIC50 [10] was 0.06 mg/L (≈ 0.0472 µM), the MIC90 [10] was 0.25 mg/L (≈ 0.197 µM) and the MIC50 [11] was 0.03 mg/L (≈ 0.0236 µM). It also gave an MIC90 [11] of 0.06 mg/L (≈ 0.0472 µM), an MIC50 [12] of 0.12 mg/L (≈ 0.0945 µM) and an MIC90 [12] of 0.25 mg/L (≈ 0.197 µM). It also gave an MIC50 [13] greater than 16 mg/L, an MIC90 [13] greater than 16 mg/L and an MIC50 [14] of 0.03 mg/L (≈ 0.0236 µM). For the same molecule, the MIC90 [14] was 0.12 mg/L (≈ 0.0945 µM), the MIC50 [15] was 0.03 mg/L (≈ 0.0236 µM) and the MIC90 [15] was 0.06 mg/L (≈ 0.0472 µM). The MIC50 [16] was greater than 16 mg/L, the MIC90 [16] was greater than 16 mg/L and the MIC50 [17] was 0.5 mg/L (≈ 0.394 µM). It also gave an MIC90 [17] of 1 mg/L (≈ 0.787 µM), an MIC50 [18] greater than 16 mg/L and an MIC90 [18] greater than 16 mg/L. It also gave an MIC50 [19] greater than 16 mg/L, an MIC90 [19] greater than 16 mg/L and an MIC50 [20] of 0.12 mg/L (≈ 0.0945 µM). For the same molecule, the MIC90 [20] was 1 mg/L (≈ 0.787 µM), the MIC50 [21] was greater than 16 mg/L and the MIC90 [21] was greater than 16 mg/L. The MIC50 [22] was 0.03 mg/L (≈ 0.0236 µM), the MIC90 [22] was 0.06 mg/L (≈ 0.0472 µM) and the MIC50 [23] was 0.03 mg/L (≈ 0.0236 µM). The MIC90 [23] was 0.06 mg/L (≈ 0.0472 µM), the MIC50 [24] was 0.03 mg/L (≈ 0.0236 µM) and the MIC90 [24] was 0.03 mg/L (≈ 0.0236 µM). The MIC50 [25] was greater than 16 mg/L, the MIC90 [25] was greater than 16 mg/L and the MIC50 [26] was greater than 16 mg/L. For the same molecule, the MIC90 [26] was greater than 16 mg/L, the MIC50 [27] was 0.03 mg/L (≈ 0.0236 µM) and the MIC90 [27] was 0.06 mg/L (≈ 0.0472 µM). The MIC50 [28] was greater than 16 mg/L, the MIC90 [28] was greater than 16 mg/L and the MIC50 [29] was 0.03 mg/L (≈ 0.0236 µM). For the same molecule, the MIC90 [29] was 0.12 mg/L (≈ 0.0945 µM), the MIC50 [30] was greater than 16 mg/L and the MIC90 [30] was greater than 16 mg/L. For the same molecule, the MIC50 [31] was greater than 16 mg/L, the MIC90 [31] was greater than 16 mg/L and the MIC50 [32] was 0.06 mg/L (≈ 0.0472 µM). The MIC90 [32] was 0.25 mg/L (≈ 0.197 µM), the MIC50 [33] was 0.06 mg/L (≈ 0.0472 µM) and the MIC90 [33] was 0.25 mg/L (≈ 0.197 µM). It also gave an MIC50 [34] of 0.03 mg/L (≈ 0.0236 µM), an MIC90 [34] of 0.06 mg/L (≈ 0.0472 µM) and an MIC50 [35] of 0.03 mg/L (≈ 0.0236 µM). It also gave an MIC90 [35] of 0.03 mg/L (≈ 0.0236 µM), an MIC50 [36] of 0.03 mg/L (≈ 0.0236 µM) and an MIC90 [36] of 0.06 mg/L (≈ 0.0472 µM). The MIC50 [37] was 0.03 mg/L (≈ 0.0236 µM), the MIC90 [37] was 0.06 mg/L (≈ 0.0472 µM) and the MIC50 [38] was greater than 16 mg/L. It also gave an MIC90 [38] greater than 16 mg/L, an MIC50 [39] of 0.03 mg/L (≈ 0.0236 µM) and an MIC90 [39] of 1 mg/L (≈ 0.787 µM). It also gave an MIC50 [40] greater than 16 mg/L, an MIC90 [40] greater than 16 mg/L and an MIC50 [41] greater than 16 mg/L. It also gave an MIC90 [41] greater than 16 mg/L, an MIC50 [42] greater than 16 mg/L and an MIC90 [42] greater than 16 mg/L. For the same molecule, the MIC50 [43] was 0.03 mg/L (≈ 0.0236 µM), the MIC90 [43] was 0.12 mg/L (≈ 0.0945 µM) and the MIC50 [44] was 0.03 mg/L (≈ 0.0236 µM). The MIC90 [44] was 0.12 mg/L (≈ 0.0945 µM).
